ChEMBL document CHEMBL4130635, “2,4-Diaminoquinazolines as Dual Toll-like Receptor (TLR) 7/8 Modulators for the Treatment of Hepatitis B Virus” (J Med Chem, 2018)
Activity calls are given as the source filed them. No cut-off for these calls is given here.

Columns and labels:
Cynomolgus monkey [1] = assay: Induction of ISG response in cynomolgus monkey plasma assessed as upregulation of Oas1b mRNA expression at 30 mg/kg, po after 24 hrs by Fluidigm RT-qPCR analysis (reference value: 1); assay type: functional, Macaca fascicularis
Procedure, shortened: (§1)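 Cynomolgus monkeys, single oral doses of 1, 3, 9 and 30 mg/kg with a planned 2-week wash-out between doses. Systemic ISG (ISG15, Mx1, OAS1) mRNA was measured by Fluidigm RT-qPCR at 1, 2, 4, 8 and 24 h postdose.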

Cynomolgus monkey [2] = assay: Proinflammatory activity in cynomolgus monkey plasma assessed as IL-6 levels at 1 mg/kg, po after 24 hrs by Luminex assay (reference value: 80 pg/ml); assay type: functional, Macaca fascicularis
Cynomolgus monkey [3] = assay: Induction of ISG response in cynomolgus monkey plasma assessed as upregulation of Mx1 mRNA expression at 9 mg/kg, po after 24 hrs by Fluidigm RT-qPCR analysis (reference value: 1); assay type: functional, Macaca fascicularis; procedure, shortened: as §1
Plasma [4] = assay: Anti-inflammatory activity in C57BL/6J mouse plasma assessed as IL-10 levels at 30 mg/kg, po by multiplex assay (reference value: 120 pg/ml); assay type: functional
Procedure, shortened: (§2)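 Single oral gavage in 20% HP-β-CD to healthy C57BL/6 mice, groups of 15 at 0.3, 1, 3, 10 or 30 mg/kg. Three mice per group sacrificed at 0.5, 1, 2, 4 or 7 h. Plasma and liver cytokines by multiplex, maximum level reported, rounded to nearest multiple of 5.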

Liver [5] = assay: Proinflammatory activity in C57BL/6J mouse liver assessed as TNFalpha levels at 10 mg/kg, po by multiplex assay (reference value: 15 pg/g); assay type: functional
Liver [6] = assay: Induction of IFNalpha levels in C57BL/6J mouse liver at 10 mg/kg, po by ELISA (reference value: 30 pg/g); assay type: functional
Liver [7] = assay: Proinflammatory activity in C57BL/6J mouse liver assessed as CXCL-1 levels at 1 mg/kg, po by multiplex assay (reference value: 25 pg/g); assay type: functional
[8] = AUC in Sprague-Dawley rat at 10 mg/kg, po; assay type: ADME, organism-based; conditions: in vivo
Procedure, shortened: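 Male Sprague-Dawley rats were given 10 mg/kg orally as a solution. Compound was sampled from the portal vein, the systemic circulation and the liver.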

[9] = Permeability of the compound in porcine LLC-PK1 cells expressing MDR1 at 1 uM by LC-MS/MS analysis; assay type: ADME, cell-based, Sus scrofa; conditions: pig, llc-pk1, 1 µM
Plasma [10] = assay: Proinflammatory activity in C57BL/6J mouse plasma assessed as IL-1beta levels at 1 mg/kg, po by multiplex assay (reference value: 60 pg/ml); assay type: functional, organism-based
Cynomolgus monkey [11] = assay: Activation of monocytes in cynomolgus monkey plasma assessed as upregulation of IL1Ra levels at 9 mg/kg, po after 24 hrs by Luminex assay (reference value: 320 pg/ml); assay type: functional, Macaca fascicularis
[12] = Cmax in Sprague-Dawley rat liver at 10 mg/kg, po; assay type: ADME, organism-based; design: dose 10 mg/kg, route oral
Procedure, shortened: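 Male Sprague-Dawley rats given 10 mg/kg po as a solution. Compound measured in portal vein, systemic plasma and liver. Cmax taken from concentration–time profiles.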

Cynomolgus monkey [13] = assay: Activation of monocytes in cynomolgus monkey plasma assessed as upregulation of IL1Ra levels at 1 mg/kg, po after 24 hrs by Luminex assay (reference value: 320 pg/ml); assay type: functional, Macaca fascicularis
Cynomolgus monkey [14] = assay: Induction of ISG response in cynomolgus monkey plasma assessed as upregulation of Isg15 mRNA expression at 30 mg/kg, po after 24 hrs by Fluidigm RT-qPCR analysis (reference value: 1); assay type: functional, Macaca fascicularis; procedure, shortened: as §1
Plasma [15] = assay: Induction of IFNalpha levels in C57BL/6J mouse plasma at 10 mg/kg, po by ELISA; assay type: functional
[16] = Protein binding in dog plasma fraction at 5 uM after 4.5 hrs LC-MS/MS-based rapid equilibrium dialysis method; assay type: ADME, cell-free, Canis lupus familiaris; conditions: read-out: PPB (converted)
[17] = target: T1, TLR7 and TLR8 (Homo sapiens) (UniProt Q9NYK1+Q9NR97); assay: Agonist activity at TLR7/8 in human PBMCs co-cultured with primary human hepatocytes infected with HBV genotype C for 12 days assessed as increase in GROalpha levels up to 5 uM measured after 42 days
T1 sequence (Q9NR97 whole entry, looked up): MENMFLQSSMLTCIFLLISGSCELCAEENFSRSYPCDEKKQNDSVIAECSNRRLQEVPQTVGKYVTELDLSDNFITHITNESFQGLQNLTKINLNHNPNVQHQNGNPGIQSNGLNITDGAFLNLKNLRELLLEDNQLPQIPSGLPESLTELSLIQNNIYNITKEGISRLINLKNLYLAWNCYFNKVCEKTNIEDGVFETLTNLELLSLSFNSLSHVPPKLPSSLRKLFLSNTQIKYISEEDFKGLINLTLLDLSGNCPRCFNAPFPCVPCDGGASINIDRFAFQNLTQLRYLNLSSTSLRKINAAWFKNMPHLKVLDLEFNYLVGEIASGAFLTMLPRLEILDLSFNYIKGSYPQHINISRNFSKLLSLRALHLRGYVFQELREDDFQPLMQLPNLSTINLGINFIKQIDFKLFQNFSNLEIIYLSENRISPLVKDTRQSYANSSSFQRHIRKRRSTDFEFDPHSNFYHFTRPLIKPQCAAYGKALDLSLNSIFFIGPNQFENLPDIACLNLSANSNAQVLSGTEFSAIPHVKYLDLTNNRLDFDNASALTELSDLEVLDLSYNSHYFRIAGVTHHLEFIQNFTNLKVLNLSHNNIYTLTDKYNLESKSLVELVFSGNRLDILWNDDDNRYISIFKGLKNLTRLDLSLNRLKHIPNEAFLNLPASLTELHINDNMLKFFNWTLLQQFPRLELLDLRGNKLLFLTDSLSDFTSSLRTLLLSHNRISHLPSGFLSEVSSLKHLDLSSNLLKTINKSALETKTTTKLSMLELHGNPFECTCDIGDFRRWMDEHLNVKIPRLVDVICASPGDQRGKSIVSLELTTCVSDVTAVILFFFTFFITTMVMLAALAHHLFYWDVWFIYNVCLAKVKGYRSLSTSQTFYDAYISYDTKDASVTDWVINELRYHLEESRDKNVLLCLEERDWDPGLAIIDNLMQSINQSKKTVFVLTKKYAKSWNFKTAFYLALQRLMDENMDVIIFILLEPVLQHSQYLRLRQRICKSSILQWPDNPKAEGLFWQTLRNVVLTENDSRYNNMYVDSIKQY
T1 sequence (Q9NYK1 whole entry, looked up): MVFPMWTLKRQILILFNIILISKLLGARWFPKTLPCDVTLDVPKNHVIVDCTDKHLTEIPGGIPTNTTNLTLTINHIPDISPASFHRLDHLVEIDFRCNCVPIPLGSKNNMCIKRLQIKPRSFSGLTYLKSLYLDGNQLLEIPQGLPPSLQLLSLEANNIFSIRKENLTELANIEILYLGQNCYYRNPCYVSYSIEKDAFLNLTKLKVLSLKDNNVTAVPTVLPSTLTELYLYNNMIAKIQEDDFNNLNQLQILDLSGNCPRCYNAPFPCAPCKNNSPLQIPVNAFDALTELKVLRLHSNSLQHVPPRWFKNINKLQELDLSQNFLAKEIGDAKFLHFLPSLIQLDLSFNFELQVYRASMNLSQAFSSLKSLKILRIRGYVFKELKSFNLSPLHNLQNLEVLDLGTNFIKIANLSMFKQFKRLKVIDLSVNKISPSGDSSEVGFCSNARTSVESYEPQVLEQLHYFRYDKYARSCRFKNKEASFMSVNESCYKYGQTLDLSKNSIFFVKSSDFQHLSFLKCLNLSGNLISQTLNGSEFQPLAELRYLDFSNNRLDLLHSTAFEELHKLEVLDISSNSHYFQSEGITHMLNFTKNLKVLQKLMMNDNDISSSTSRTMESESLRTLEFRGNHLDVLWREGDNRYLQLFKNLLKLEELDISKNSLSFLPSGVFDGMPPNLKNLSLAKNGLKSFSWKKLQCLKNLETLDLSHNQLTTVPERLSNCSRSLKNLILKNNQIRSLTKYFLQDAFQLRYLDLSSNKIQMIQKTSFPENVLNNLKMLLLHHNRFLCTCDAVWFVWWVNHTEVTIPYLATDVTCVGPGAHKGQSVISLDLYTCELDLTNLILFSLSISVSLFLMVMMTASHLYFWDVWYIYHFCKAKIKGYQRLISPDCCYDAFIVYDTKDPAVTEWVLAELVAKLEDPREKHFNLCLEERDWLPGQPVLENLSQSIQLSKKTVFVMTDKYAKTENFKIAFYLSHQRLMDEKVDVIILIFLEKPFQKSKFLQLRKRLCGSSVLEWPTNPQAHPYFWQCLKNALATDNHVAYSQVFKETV

Cynomolgus monkey [18] = assay: Activation of monocytes in cynomolgus monkey plasma assessed as upregulation of MCP1 levels at 9 mg/kg, po after 24 hrs by Luminex assay (reference value: 385 pg/ml); assay type: functional, Macaca fascicularis
Liver [19] = assay: Proinflammatory activity in C57BL/6J mouse liver assessed as TNFalpha levels at 0.3 mg/kg, po by multiplex assay (reference value: 15 pg/g); assay type: functional
[20] = Cmax in C57BL/6J mouse plasma at 3 mg/kg, po by LC-MS analysis; assay type: ADME, organism-based; design: dose 3 mg/kg, route oral
Procedure, shortened: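 Healthy C57BL/6 mice, groups of 15, given a single oral dose (0.3, 1, 3, 10 or 30 mg/kg) in 20% HP-β-CD. Blood drawn at 0.5 h. Three mice per group sacrificed at 0.5, 1, 2, 4 or 7 h, and compound in plasma and liver measured by LC−MS. Values rounded to whole numbers.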

Liver [21] = assay: Effect on cytokine profile in C57BL/6J mouse liver assessed as IL-12p70 levels at 1 mg/kg, po by multiplex assay (reference value: 5 pg/g); assay type: functional, organism-based; procedure, shortened: as §2
Cynomolgus monkey [22] = assay: Upregulation of Tlr8 expression in cynomolgus monkey plasma at 1 to 30 mg/kg, po after 24 hrs by Fluidigm RT-qPCR analysis; assay type: functional, organism-based; conditions: Macaca fascicularis
Plasma [23] = assay: Proinflammatory activity in C57BL/6J mouse plasma assessed as TNFalpha levels at 30 mg/kg, po by multiplex assay (reference value: 70 pg/ml); assay type: functional
[24] = target: T1, TLR7 and TLR8 (Homo sapiens); assay: Agonist activity at TLR7/8 in human PBMCs co-cultured with primary human hepatocytes infected with HBV genotype C for 12 days assessed as increase in fractalkine sCD40L levels up to 5 uM measured after 42 days
Liver [25] = assay: Anti-inflammatory activity in C57BL/6J mouse liver assessed as IL-10 levels at 30 mg/kg, po by multiplex assay (reference value: 2 pg/g); assay type: functional; procedure, shortened: as §2

Compound: CCC[C@@H](CCO)Nc1nc(N)nc2c(F)cccc12
- fold change (FC) (Cynomolgus monkey [1]): 235
- Activity (Cynomolgus monkey [2]): 75 pg/mL
- fold change (FC) (Cynomolgus monkey [3]): 55
- Activity (Plasma [4]): 5170 pg/mL
- Activity (Liver [5]): 8330 pg/g
- Activity (Liver [6]): 1365 pg/g
- Activity (Liver [7]): 6755 pg/g
- AUC [8]: 49 ng·h/mL
- permeability [9]: Permeable
- Activity (Plasma [10]): Below limit of detection
- Activity (Cynomolgus monkey [11]): 2455 pg/mL
- Cmax [12]: 285 ng/g
- Activity (Cynomolgus monkey [13]): 805 pg/mL
- fold change (FC) (Cynomolgus monkey [14]): 285
- Activity (Plasma [15]): >3200 pg/mL
- fraction unbound at 4.5 h, 5 µM [16]: 0.59
- Activity [17]: Active
- Activity (Cynomolgus monkey [18]): 8890 pg/mL
- Activity (Liver [19]): 1945 pg/g
- Cmax [20]: 22 ng/mL
- Activity (Liver [21]): Below limit of detection
- Activity (Cynomolgus monkey [22]): inactive
- Activity (Plasma [23]): >10000 pg/mL
- Activity [24]: Active
- Activity (Liver [25]): 5185 pg/g
